Series [1] is filed under the species Rattus norvegicus. Description: Antiinflammatory activity by using Rat pyresis assay. It counts as functional. In short, it runs like this:
(§1)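 Rat in vivo models (paw edema, pyresis, hyperalgesia, adjuvant arthritis), with activity expressed as ED50 in mg/kg.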

The species named for series [2] is Rattus norvegicus. Description: Antiinflammatory activity by using Rat adjuvant arthritis assay. It counts as functional. In short, it runs like this: as §1
Series [3] is described as follows: Half-life in rat. To be noted: in vivo. It counts as ADME, organism-based. In short, it runs like this:
(§2)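 Rat pharmacokinetics at a 10 mg/kg dose, reporting half-life, Cmax (μM) and bioavailability (%).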

The species entered for series [4] is Rattus norvegicus. In words: Antiinflammatory activity by using Rat hyperalgesia assay. It is filed as functional. In outline: as §1
Series [5] deals with T1, Prostaglandin G/H synthase 2 (Homo sapiens, UniProt P35354).
T1 sequence (P35354 whole entry): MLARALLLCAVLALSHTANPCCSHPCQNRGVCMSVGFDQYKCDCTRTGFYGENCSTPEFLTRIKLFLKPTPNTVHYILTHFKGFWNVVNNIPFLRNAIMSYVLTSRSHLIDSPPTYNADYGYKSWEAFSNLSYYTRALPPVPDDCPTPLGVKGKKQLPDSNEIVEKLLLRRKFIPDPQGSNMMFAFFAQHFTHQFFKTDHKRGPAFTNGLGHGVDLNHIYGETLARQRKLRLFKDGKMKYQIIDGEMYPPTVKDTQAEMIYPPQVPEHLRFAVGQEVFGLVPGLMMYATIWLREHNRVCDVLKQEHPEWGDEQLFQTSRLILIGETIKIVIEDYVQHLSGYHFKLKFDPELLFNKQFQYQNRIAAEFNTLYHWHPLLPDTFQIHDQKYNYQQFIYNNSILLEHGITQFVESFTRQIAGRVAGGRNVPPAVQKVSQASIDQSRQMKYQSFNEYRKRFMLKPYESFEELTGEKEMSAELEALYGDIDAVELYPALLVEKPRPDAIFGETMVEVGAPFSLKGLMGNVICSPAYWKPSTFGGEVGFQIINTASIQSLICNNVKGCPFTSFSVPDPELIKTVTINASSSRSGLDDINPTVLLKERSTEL
In words: In vitro inhibitory potency against Prostaglandin G/H synthase 2 in human whole blood assay. It counts as tissue-based.

Series [6] in a line: Bioavailability in rat. The following applies: in vivo. It counts as ADME, organism-based. In outline:
as §2

In series [7] the test system is Rattus norvegicus. In words: Antiinflammatory activity by using Rat paw edema assay. It is filed as functional. In outline: as §1
The nature of series [8]: Cmax in rat. It counts as ADME, organism-based. The following applies: in vivo. In short, it runs like this:
as §2

In series [9] the target is Prostaglandin G/H synthase 1 (Homo sapiens, UniProt P23219). Description: In vitro inhibitory potency against Prostaglandin G/H synthase 1 in human whole blood assay. It counts as tissue-based.
Sequence of Prostaglandin G/H synthase 1 (P23219 whole entry): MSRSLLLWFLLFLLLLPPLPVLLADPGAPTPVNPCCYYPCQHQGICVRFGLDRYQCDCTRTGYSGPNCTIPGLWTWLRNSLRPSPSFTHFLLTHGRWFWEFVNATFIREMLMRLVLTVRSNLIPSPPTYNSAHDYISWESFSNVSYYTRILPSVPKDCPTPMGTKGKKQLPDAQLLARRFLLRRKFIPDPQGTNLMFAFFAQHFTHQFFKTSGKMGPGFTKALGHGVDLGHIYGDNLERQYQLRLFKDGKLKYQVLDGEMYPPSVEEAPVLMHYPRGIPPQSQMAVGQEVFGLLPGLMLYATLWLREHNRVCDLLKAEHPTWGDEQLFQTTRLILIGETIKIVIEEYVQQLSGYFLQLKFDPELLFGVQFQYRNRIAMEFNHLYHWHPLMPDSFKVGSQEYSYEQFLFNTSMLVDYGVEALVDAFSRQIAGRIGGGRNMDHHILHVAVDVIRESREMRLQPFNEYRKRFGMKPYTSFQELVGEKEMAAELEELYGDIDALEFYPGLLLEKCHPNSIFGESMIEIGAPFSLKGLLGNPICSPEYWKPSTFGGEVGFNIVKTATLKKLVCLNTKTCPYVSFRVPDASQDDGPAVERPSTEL

As a reminder, the ED50 is the dose that gives a 50% effect, or the effect in half of the subjects. What is called half-life is how long it takes for the measured level to halve. Low readings indicate fast loss, high ones slow loss. The IC50 is the concentration at which inhibition is half-maximal. One may read the bioavailability as dose-corrected exposure relative to a reference, in per cent. In general, Cmax refers to the peak of the concentration-time curve.

As to `CC[C@]1(C)OC(=O)C(OC(C)C)=C1c1ccc(S(C)(=O)=O)cc1`, the 50% effective dose (ED50) is 0.7 mg/kg in the series listed under Rattus norvegicus [1], 3.3 mg/kg in the series filed under Rattus norvegicus [2], 0.7 mg/kg in the series listed under Rattus norvegicus [4] and 1.2 mg/kg in the series on Rattus norvegicus [7]. This molecule also gave a half-life in series [3] of 2 h. In addition, the results for the IC50 in series [5] and in [9] (read-out: IC50) were 400 nM and more than 86000 nM, respectively. In addition, the bioavailability in series [6] turned out to be 100%. Further, in series [8], the Cmax stood at 1.7 µM.
Regarding `CC(C)OC1=C(c2ccc(S(C)(=O)=O)cc2)C(C)(C)OC1=O`, the ED50 in the series listed under Rattus norvegicus [1] was determined as 0.3 mg/kg; in the series filed under Rattus norvegicus [2], 0.3 mg/kg; in the series listed under Rattus norvegicus [4], 0.8 mg/kg; in the series on Rattus norvegicus [7], 0.8 mg/kg. This molecule showed a half-life in series [3] of 7.1 h. Besides, the concentration in series [8] peaked (Cmax) at 15 µM. Moreover, the IC50 in series [9] (read-out: IC50) was more than 100000 nM.
With `COc1ccc2c(c1)c(CC(=O)O)c(C)n2C(=O)c1ccc(Cl)cc1` [INDOMETHACIN], the ED50 amounted to 1 mg/kg in the series listed under Rattus norvegicus [1], 0.2 mg/kg in the series listed under Rattus norvegicus [2], 1.4 mg/kg in the series listed under Rattus norvegicus [4] and 2 mg/kg in the series with Rattus norvegicus [7].
`CC(C)OC1=C(c2ccc(S(C)(=O)=O)cc2)C(C)(CC(F)(F)F)OC1=O` (stereo not given): the IC50 entry in series [9] was “Not Active”.
`CS(=O)(=O)c1ccc(C2=C(c3ccccc3)C(=O)OC2)cc1` [ROFECOXIB]: the 50% effective dose (ED50) amounted to 0.2 mg/kg in the series listed under Rattus norvegicus [1], 0.8 mg/kg in the series listed under Rattus norvegicus [2], 1 mg/kg in the series listed under Rattus norvegicus [4] and 1.5 mg/kg in the series with Rattus norvegicus [7].
As for `CC[C@@]1(C)OC(=O)C(OC(C)C)=C1c1ccc(S(C)(=O)=O)cc1` (single isomer, unassigned), the results for the median effective dose (ED50) in the series listed under Rattus norvegicus [1] and in the series on Rattus norvegicus [7] were 4.9 mg/kg and 4.5 mg/kg, respectively. Also, the half-life in series [3] was less than 2 h. For the same molecule, the IC50 in series [5] was 500 nM; in series [9] (read-out: IC50), more than 100000 nM.

Values taken from ChEMBL document CHEMBL1134972, “Discovery of a potent and selective COX-2 inhibitor in the alkoxy lactone series with optimized metabolic profile” (Bioorg Med Chem Lett, 2002).
